Common to all, as to format: functional
Test [1] has as its system Trichophyton mentagrophytes. Kind of test: Antifungal activity against recultured Trichophyton mentagrophytes at MIC after 3 to 4 days by agar well diffusion method. Summed up:
(§1)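 Sabouraud agar (peptone, D-glucose, agar; pH 5.7) seeded with spore suspension made by transferring a loopful of fungus to 3 mL normal saline. Excess decanted, plates dried 1 h at 37 °C. Compounds in DMSO at MIC added to punched wells; DMSO control. Triplicate plates kept 3–4 days at 37 °C.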
(In general: In agar diffusion tests the substance spreads into inoculated agar from a disc or well.)

Test [2] has as its system Escherichia coli. Kind of test: Antibacterial activity against Escherichia coli ATCC 25922 at MIC after 3 to 4 days by agar well diffusion method.
The subject of test [3] is Trichophyton mentagrophytes. Kind of test: Antifungal activity against recultured Trichophyton mentagrophytes by serial plate dilution method.
Test [4] deals with Aspergillus fumigatus. Kind of test: Antifungal activity against Aspergillus fumigatus NCIM 902 by serial plate dilution method.
The subject of test [5] is Aspergillus flavus. Kind of test: Antifungal activity against Aspergillus flavus NCIM 524 at MIC after 3 to 4 days by agar well diffusion method. Summed up:
as §1

The test system of test [6] is Aspergillus flavus. Kind of test: Antifungal activity against Aspergillus flavus NCIM 524 by serial plate dilution method.
For test [7], the system named is Pseudomonas aeruginosa. Kind of test: Antibacterial activity against Pseudomonas aeruginosa ATCC 27853 after 16 to 18 hrs by serial plate dilution method. The procedure, abridged:
(§2)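 Drug serially diluted in Mueller–Hinton broth in tubes, adjusted to pH 5.0 with phosphate buffer. Inoculated with standardized bacterial suspension and incubated 16–18 h at 37 °C. MIC taken as lowest concentration with no visible growth.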

Test [8] has as its system Talaromyces marneffei. Kind of test: Antifungal activity against recultured Penicillium marneffei by serial plate dilution method.
The subject of test [9] is Aspergillus fumigatus. Kind of test: Antifungal activity against Aspergillus fumigatus NCIM 902 at MIC after 3 to 4 days by agar well diffusion method. The procedure, abridged: as §1
For test [10], the system named is Staphylococcus aureus. Kind of test: Antibacterial activity against Staphylococcus aureus ATCC 25923 at MIC after 3 to 4 days by agar well diffusion method.
The test system of test [11] is Staphylococcus aureus. Kind of test: Antibacterial activity against Staphylococcus aureus ATCC 25923 after 16 to 18 hrs by serial plate dilution method. The procedure, abridged: as §2
The subject of test [12] is Pseudomonas aeruginosa. Kind of test: Antibacterial activity against Pseudomonas aeruginosa ATCC 27853 at MIC after 3 to 4 days by agar well diffusion method.
In test [13] the test system is Talaromyces marneffei. Kind of test: Antifungal activity against recultured Penicillium marneffei at MIC after 3 to 4 days by agar well diffusion method. Summed up:
as §1

For test [14], the system named is Escherichia coli. Kind of test: Antibacterial activity against Escherichia coli ATCC 25922 after 16 to 18 hrs by serial plate dilution method. Summed up: as §2
Test [15] concerns Klebsiella pneumoniae. Kind of test: Antibacterial activity against recultured Klebsiella pneumoniae at MIC after 3 to 4 days by agar well diffusion method.
The test system of test [16] is Klebsiella pneumoniae. Kind of test: Antibacterial activity against recultured Klebsiella pneumoniae after 16 to 18 hrs by serial plate dilution method. The procedure, abridged:
as §2

Structures are written as SMILES. Values after ≈ are worked out from the molar mass of the structure shown.

Take `CC(C)(C)CCNc1c(-c2nnc(S)n2Cc2ccccc2)cnc2c(C(F)(F)F)cccc12`: the “inhibition zone (IZ)” value in test [1] is 16 mm; in test [2], 16 mm; in test [5], 10 mm; in test [9] it was 10 mm; in test [10], 10 mm; in [12], 10 mm. The “inhibition zone (IZ)” value in test [13] was 10 mm; in [15], 12 mm. Moreover, the minimum inhibitory concentration (MIC) in test [3], in test [4], in test [6], in [7], in [8] and in test [11] was 12.5 µg/mL (≈ 25.7 µM) in each case. The minimal inhibitory concentration (MIC) in test [14] and in [16] was 12.5 µg/mL (≈ 25.7 µM) each time.

As to `COCCn1c(S)nnc1-c1cnc2c(C(F)(F)F)cccc2c1N1CCN(C2CCCCC2)CC1`, the “inhibition zone (IZ)” value in test [1] is 20 mm; in test [2] it was 20 mm; in [5], <10 mm; in test [9] it was <10 mm; in test [10] it was <10 mm; in test [12] it was <10 mm. Moreover, the “inhibition zone (IZ)” value in test [13] and in [15] was <10 mm each time. Also, the MIC was found to be 6.25 µg/mL (≈ 12 µM) in [3]; 50 µg/mL (≈ 96 µM) in test [4]; 50 µg/mL (≈ 96 µM) in test [6]; 50 µg/mL (≈ 96 µM) in [7]; 50 µg/mL (≈ 96 µM) in [8]; 50 µg/mL (≈ 96 µM) in [11]. The minimum inhibitory concentration (MIC) in [14] was determined as 6.25 µg/mL (≈ 12 µM); in [16], 50 µg/mL (≈ 96 µM).

Consider `FC(F)(F)c1cccc2c(NC3CCCCC3)c(-c3nnc(S)n3Cc3ccccc3)cnc12`, for which the “inhibition zone (IZ)” value in [1] was determined as 16 mm; in test [2], 16 mm; in test [5] it was 10 mm; in test [9] it was 10 mm; in test [10], 10 mm; in test [12], 10 mm. Further, the entries for the “inhibition zone (IZ)” value in test [13] and in test [15] were 10 mm and 12 mm, respectively. Besides, the MIC in test [3], in test [4], in [6], in [7], in test [8] and in test [11] was 12.5 µg/mL (≈ 25.8 µM) each time. Besides, the MIC in test [14] and in test [16] was 12.5 µg/mL (≈ 25.8 µM) each time.

Take `CCN1CCN(c2c(-c3nnc(S)n3CCOC)cnc3c(C(F)(F)F)cccc23)CC1`: the “inhibition zone (IZ)” value in [1] is listed as 20 mm; in test [2], 20 mm; in test [5] it was <10 mm; in test [9], <10 mm; in test [10], <10 mm; in [12], <10 mm. For the same compound, the “inhibition zone (IZ)” value in test [13] and in [15] was <10 mm throughout. The minimal inhibitory concentration (MIC) in test [3] was determined as 6.25 µg/mL (≈ 13.4 µM); in test [4], 50 µg/mL (≈ 107 µM); in test [6], 50 µg/mL (≈ 107 µM); in test [7] it was 50 µg/mL (≈ 107 µM); in test [8], 50 µg/mL (≈ 107 µM); in test [11], 50 µg/mL (≈ 107 µM). In addition, the MIC worked out at 6.25 µg/mL (≈ 13.4 µM) in test [14] and 50 µg/mL (≈ 107 µM) in test [16].

On to `FC(F)(F)c1cccc2c(N3CCN(C4CCCCC4)CC3)c(-c3nnc(S)n3-c3ccccc3)cnc12`, for which the “inhibition zone (IZ)” value is reported as <10 mm in test [1]; 20 mm in test [2]; <10 mm in test [5]; <10 mm in test [9]; <10 mm in test [10]; <10 mm in [12]. Also, the “inhibition zone (IZ)” value in test [13] and in [15] was <10 mm throughout. The minimum inhibitory concentration (MIC) in [3], in [4], in test [6], in test [7], in [8] and in test [11] was 50 µg/mL (≈ 92.8 µM) each time. In addition, the minimum inhibitory concentration (MIC) in [14] came out at 6.25 µg/mL (≈ 11.6 µM); in test [16] it was 50 µg/mL (≈ 92.8 µM).

On to `OCCCC1CCN(c2c(-c3nnc(S)n3-c3ccccc3)cnc3c(C(F)(F)F)cccc23)CC1`, for which the “inhibition zone (IZ)” value in test [1] is <10 mm; in test [2], 16 mm; in [5], <10 mm; in test [9], <10 mm; in [10] it was 16 mm; in test [12] it was <10 mm. The “inhibition zone (IZ)” value in test [13] and in test [15] was <10 mm each time. The minimum inhibitory concentration (MIC) came to 50 µg/mL (≈ 97.4 µM) in test [3]; 50 µg/mL (≈ 97.4 µM) in test [4]; 50 µg/mL (≈ 97.4 µM) in test [6]; 50 µg/mL (≈ 97.4 µM) in test [7]; 50 µg/mL (≈ 97.4 µM) in [8]; 6.25 µg/mL (≈ 12.2 µM) in [11]. Moreover, the minimum inhibitory concentration (MIC) in test [14] turned out to be 12.5 µg/mL (≈ 24.3 µM); in [16], 50 µg/mL (≈ 97.4 µM).

As to `COCCn1c(S)nnc1-c1cnc2c(C(F)(F)F)cccc2c1N1CCC(CCCO)CC1`, the “inhibition zone (IZ)” value in test [1] was <10 mm; in test [2], 20 mm; in [5] it was <10 mm; in test [9], <10 mm; in [10] it was 16 mm; in test [12] it was <10 mm. Moreover, the “inhibition zone (IZ)” value in [13] and in [15] was <10 mm throughout. Further, the MIC in test [3] was 50 µg/mL (≈ 101 µM); in [4], 50 µg/mL (≈ 101 µM); in test [6], 50 µg/mL (≈ 101 µM); in test [7], 50 µg/mL (≈ 101 µM); in test [8], 50 µg/mL (≈ 101 µM); in test [11] it was 6.25 µg/mL (≈ 12.6 µM). Moreover, the minimum inhibitory concentration (MIC) in test [14] is 6.25 µg/mL (≈ 12.6 µM); in test [16], 50 µg/mL (≈ 101 µM).

On to `COCCn1c(S)nnc1-c1cnc2c(C(F)(F)F)cccc2c1Cl`, for which the “inhibition zone (IZ)” value in test [1] is listed as 10 mm; in test [2] it was 16 mm; in test [5] it was 10 mm; in [9], 10 mm; in test [10], 10 mm; in test [12] it was 10 mm. Besides, the “inhibition zone (IZ)” value came out at 10 mm in test [13] and 12 mm in [15]. In addition, the minimal inhibitory concentration (MIC) in [3], in test [4], in test [6], in [7], in test [8] and in [11] was 12.5 µg/mL (≈ 32.2 µM) in each case. Besides, the values for the MIC in [14] and in [16] were 6.25 µg/mL (≈ 16.1 µM) and 12.5 µg/mL (≈ 32.2 µM), respectively.

Turning to `FC(F)(F)c1cccc2c(N3CCOCC3)c(-c3nnc(S)n3Cc3ccccc3)cnc12`, the “inhibition zone (IZ)” value in test [1] is on record as 16 mm; in [2], 16 mm; in [5], 10 mm; in test [9], 10 mm; in test [10], 16 mm; in test [12], <10 mm. Also, the “inhibition zone (IZ)” value is 10 mm in test [13] and <10 mm in [15]. Moreover, the MIC in [3] was determined as 12.5 µg/mL (≈ 26.5 µM); in test [4], 12.5 µg/mL (≈ 26.5 µM); in test [6], 12.5 µg/mL (≈ 26.5 µM); in test [7], 50 µg/mL (≈ 106 µM); in [8], 12.5 µg/mL (≈ 26.5 µM); in test [11] it was 6.25 µg/mL (≈ 13.3 µM). Further, the minimum inhibitory concentration (MIC) in [14] was found to be 12.5 µg/mL (≈ 26.5 µM); in test [16], 50 µg/mL (≈ 106 µM).

For `OCCCC1CCN(c2c(-c3nnc(S)n3Cc3ccccc3)cnc3c(C(F)(F)F)cccc23)CC1`, the “inhibition zone (IZ)” value worked out at 16 mm in [1]; 16 mm in [2]; 10 mm in test [5]; 10 mm in [9]; 10 mm in test [10]; 10 mm in test [12]. Also, the “inhibition zone (IZ)” value is 10 mm in test [13] and 12 mm in test [15]. Also, the MIC in test [3], in test [4], in test [6], in test [7], in [8] and in [11] was 12.5 µg/mL (≈ 23.7 µM) in each case. Further, the MIC in test [14] and in test [16] was 12.5 µg/mL (≈ 23.7 µM) each time.

Take `CC(C)N1CCN(c2c(-c3nnc(S)n3-c3ccccc3)cnc3c(C(F)(F)F)cccc23)CC1`: the “inhibition zone (IZ)” value in test [1] is on record as <10 mm; in test [2], 20 mm; in test [5], <10 mm; in [9], <10 mm; in test [10], <10 mm; in test [12] it was <10 mm. Also, the “inhibition zone (IZ)” value in test [13] and in test [15] was <10 mm each time. The MIC in [3], in [4], in [6], in test [7], in test [8] and in [11] was 50 µg/mL (≈ 100 µM) in each case. Moreover, the minimal inhibitory concentration (MIC) worked out at 6.25 µg/mL (≈ 12.5 µM) in [14] and 50 µg/mL (≈ 100 µM) in [16].

For the compound `O=C(O)c1cn(C2CC2)c2cc(N3CCNCC3)c(F)cc2c1=O` [CIPROFLOXACIN], the “inhibition zone (IZ)” value in test [2] came to 30 mm; in test [10], 22 mm; in [12], 25 mm; in [15], 23 mm. This compound also came in with a minimal inhibitory concentration (MIC) in [16] of 6.25 µg/mL (≈ 18.9 µM).

A word on the MIC: it is the least concentration at which growth counts as inhibited. A low value points to a more susceptible organism.
